# Data as given in ChEMBL document CHEMBL1153046, “Synthesis and antitumor activity of substituted triazolo[4,3-a]pyrimidin-6-sulfonamide with an incorporated thiazolidinone moiety” (2009).
# Key:
# Format in all cases: functional
# [1] = Growth inhibition of human […] cells after 48 hrs by sulforhodamine B assay
# Outline: (§1)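 NCI 60-cell-line panel. Cells are grown in RPMI1640 with 5% fetal calf serum and 2 mM L-glutamine, seeded at a density set by growth characteristics, and preincubated 24 h. Compound is tested at a minimum of five concentrations at 10-fold dilution, with 48 h continuous exposure. Viability is read by sulforhodamine B protein assay. GI50, TGI and LC50 come from dose-response curves.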
# [2] = test system: SR; test: Growth inhibition of human SR cells after 48 hrs by sulforhodamine B assay
# Outline: (§2)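 NCI 60-cell-line panel (nine cancer types), with cells grown in RPMI1640 plus 5% fetal calf serum and 2 mM L-glutamine. Cells are seeded at a density that depends on the line and preincubated 24 h. Compounds are then applied at a minimum of five 10-fold dilutions over a 5-log range with 48 h continuous exposure. Viability is read by SRB protein assay, and GI50 is derived from dose-response curves in units of 10^-5 M.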
# [3] = test system: A549; test: Growth inhibition of human A549 cells after 48 hrs by sulforhodamine B assay; conditions: A549, 48 h; outline: as §1
# [4] = test system: EKVX; test: Growth inhibition of human EKVX cells after 48 hrs by sulforhodamine B assay; outline: as §1
# [5] = test system: HOP-62; test: Growth inhibition of human HOP62 cells after 48 hrs by sulforhodamine B assay; conditions: HOP-62, 48 h; outline: as §1
# [6] = test system: NCI-H226; test: Growth inhibition of human NCI-H226 cells after 48 hrs by sulforhodamine B assay; conditions: NCI-H226, 48 h; outline: as §1
# [7] = test system: NCI-H23; test: Growth inhibition of human NCI-H23 cells after 48 hrs by sulforhodamine B assay; conditions: NCI-H23, 48 h; outline: as §1
# [8] = test system: NCI-H460; test: Growth inhibition of human NCI-H460 cells after 48 hrs by sulforhodamine B assay; conditions: NCI-H460, 48 h; outline: as §1
# [9] = test system: COLO 205; test: Growth inhibition of human COLO205 cells after 48 hrs by sulforhodamine B assay; conditions: COLO 205, 48 h; outline: as §1
# [10] = test system: HCC 2998; test: Growth inhibition of human HCC2998 cells after 48 hrs by sulforhodamine B assay; conditions: HCC 2998, 48 h; outline: as §1
# [11] = test system: HCT-15; test: Growth inhibition of human HCT15 cells after 48 hrs by sulforhodamine B assay; conditions: HCT-15, 48 h; outline: as §1
# [12] = test system: SW-620; test: Growth inhibition of human SW620 cells after 48 hrs by sulforhodamine B assay; conditions: SW-620, 48 h; outline: as §2
# [13] = test system: SF-295; test: Growth inhibition of human SF295 cells after 48 hrs by sulforhodamine B assay; conditions: SF-295, 48 h; outline: as §1
# [14] = test system: SF-539; test: Growth inhibition of human SF539 cells after 48 hrs by sulforhodamine B assay; conditions: SF-539, 48 h; outline: as §1
# [15] = test system: SNB-75; test: Growth inhibition of human SNB75 cells after 48 hrs by sulforhodamine B assay; conditions: SNB-75, 48 h; outline: as §2
# [16] = test system: U-251; test: Growth inhibition of human U251 cells after 48 hrs by sulforhodamine B assay; conditions: U-251, 48 h; outline: as §2
# [17] = test system: LOX IMVI; test: Growth inhibition of human LOXIMVI cells after 48 hrs by sulforhodamine B assay; outline: as §1
# [18] = test system: SK-MEL-2; test: Growth inhibition of human SK-MEL-2 cells after 48 hrs by sulforhodamine B assay; conditions: SK-MEL-2, 48 h; outline: as §1
# [19] = test system: SK-MEL-5; test: Growth inhibition of human SK-MEL-5 cells after 48 hrs by sulforhodamine B assay; conditions: SK-MEL-5, 48 h; outline: as §1
# [20] = test system: UACC-62; test: Growth inhibition of human UACC62 cells after 48 hrs by sulforhodamine B assay; conditions: UACC-62, 48 h; outline: as §2
# [21] = test system: OVCAR-5; test: Growth inhibition of human OVCAR5 cells after 48 hrs by sulforhodamine B assay; conditions: OVCAR-5, 48 h; outline: as §1
# [22] = test system: SK-OV-3; test: Growth inhibition of human SKOV3 cells after 48 hrs by sulforhodamine B assay; conditions: SK-OV-3, 48 h; outline: as §1
# [23] = test system: A498; test: Growth inhibition of human A498 cells after 48 hrs by sulforhodamine B assay; conditions: A498, 48 h; outline: as §1
# [24] = test system: SN12C; test: Growth inhibition of human SN12C cells after 48 hrs by sulforhodamine B assay; outline: as §1
# [25] = test system: TK-10; test: Growth inhibition of human TK10 cells after 48 hrs by sulforhodamine B assay; conditions: TK-10, 48 h; outline: as §2
# [26] = test system: MCF7; test: Antiproliferative activity against human MCF7 cells assessed as cell growth at 100 uM after 48 hrs by alamar blue assay; conditions: MCF7, 48 h, read-out: Activity
# Outline: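 NCI three-cell-line primary screen. Cells are seeded and preincubated in microtiter plates. Compound is added at a single 10^-4 M concentration and cultures are incubated 48 h. The end-point is read with alamar blue. Results are given as percent growth relative to untreated control cells.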
# [27] = test system: CCRF-CEM; test: Growth inhibition of human CCRF-CEM cells after 48 hrs by sulforhodamine B assay; outline: as §1
# [28] = test system: UO-31; test: Growth inhibition of human UO31 cells after 48 hrs by sulforhodamine B assay; conditions: UO-31, 48 h; outline: as §2
# [29] = test system: PC-3; test: Growth inhibition of human PC3 cells after 48 hrs by sulforhodamine B assay; conditions: PC-3, 48 h; outline: as §1
# [30] = test system: NCI/ADR-RES; test: Growth inhibition of human NCI/ADR-RES cells after 48 hrs by sulforhodamine B assay; outline: as §1
# [31] = test system: BT-549; test: Growth inhibition of human BT549 cells after 48 hrs by sulforhodamine B assay; conditions: BT-549, 48 h; outline: as §1
# [32] = read-out: LC50 (the source's name)
compound,measurement,setting,value
COc1ccc(/C=N/c2nc3[nH]nc(C)n3c(=O)c2S(=O)(=O)NN2C(=O)C(CN3CCOCC3)SC2c2cccs2)cc1 (configuration not stated),GI50,[1],3.86 µM
same,TGI,[1],26.2 µM
same,CC50,[1]; [32],> 100 µM
same,GI50,[2],1.1 µM
same,LC50 (concentration killing 50% of cells),[2],9.2 µM
same,TGI,[2],3.2 µM
same,GI50,[3],19.1 µM
same,TGI,[3],> 100 µM
same,GI50,[4],54.1 µM
same,TGI,[4],> 100 µM
same,GI50,[5],13.9 µM
same,LC50,[5],> 100 µM
same,TGI,[5],> 100 µM
same,GI50,[6],24.5 µM
same,LC50 (concentration killing 50% of cells),[6],> 100 µM
same,TGI,[6],> 100 µM
same,GI50,[7],44.5 µM
same,TGI,[7],> 100 µM
same,GI50,[8],5.32 µM
same,TGI,[8],> 100 µM
same,GI50,[9],14.9 µM
same,TGI,[9],12.8 µM
same,GI50,[10],3.96 µM
same,LC50,[10],64.8 µM
same,TGI,[10],31.3 µM
same,GI50,[11],4.52 µM
same,TGI,[11],71.7 µM
same,GI50,[12],6.11 µM
same,GI50,[13],4.69 µM
same,LC50 (concentration killing 50% of cells),[13],> 100 µM
same,TGI,[13],> 100 µM
same,GI50,[14],7.24 µM
same,LC50,[14],> 100 µM
same,TGI,[14],30.4 µM
same,GI50,[15],35.5 µM
same,TGI,[15],> 100 µM
same,GI50,[16],15.6 µM
same,LC50,[16],> 100 µM
same,TGI,[16],> 100 µM
same,GI50,[17],8.97 µM
same,TGI,[17],> 100 µM
same,GI50,[18],8.3 µM
same,LC50 (concentration killing 50% of cells),[18],> 100 µM
same,TGI,[18],81.9 µM
same,GI50,[19],3.71 µM
same,TGI,[19],24 µM
same,CC50,[19]; [32],> 100 µM
same,GI50,[20],3.7 µM
same,TGI,[20],31.4 µM
same,CC50,[20]; [32],> 100 µM
same,GI50,[21],43.4 µM
same,LC50 (concentration causing 50% net cell kill),[21],> 100 µM
same,TGI,[21],> 100 µM
same,GI50,[22],20.2 µM
same,TGI,[22],> 100 µM
same,GI50,[23],2.67 µM
same,LC50 (concentration giving 50% net cell kill),[23],> 100 µM
same,TGI,[23],15.5 µM
same,GI50,[24],16.8 µM
same,LC50,[24],> 100 µM
same,TGI,[24],85.7 µM
same,GI50,[25],20.8 µM
same,LC50,[25],> 100 µM
same,TGI,[25],92 µM
same,growth at 100 µM,[26],24%
same,GI50,[27],6.27 µM
same,TGI,[27],> 100 µM
same,GI50,[28],14.5 µM
same,LC50,[28],> 100 µM
same,TGI,[28],86.4 µM
same,GI50,[29],3.92 µM
same,LC50 (concentration killing 50% of cells),[29],> 100 µM
same,TGI,[29],95.8 µM
same,GI50,[30],9.98 µM
same,TGI,[30],64.8 µM
same,GI50,[31],18 µM
same,TGI,[31],> 100 µM
